Experimental data taken from ChEMBL document CHEMBL4689842, “EUbOPEN Chemogenomics Library wave 1” (2021).

Test system: U2OS
Assay: Multiplex assay against U2OS
Type: toxicity, cell-based
Details: human
In short: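 At seeding, live cells were stained with Hoechst33342, BioTracker Green Microtubule Cytoskeleton Dye, MitoTracker Red and Annexin V Alexa Fluor 680. After compound addition they were imaged on a CQ1 microscope at 37°C and 5% CO2, and CellPathfinder machine-learning gating sorted them into Hoechst high-intensity objects or normal cells, with normal cells further split into healthy, pyknosed or fragmented nuclei and pyknosed cells into mitotic or apoptotic. Tubulin, mitochondrial-mass and membrane-permeability phenotypes are given as per cents of cells with healthy nuclei.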

[1] = 12 h, 1 µM, compound concentration 1 uM, replicate 1
[2] = 12 h, 1 µM, compound concentration 1 uM, replicate 2
[3] = 12 h, 10 µM, compound concentration 10 uM, replicate 1
[4] = 12 h, 10 µM, compound concentration 10 uM, replicate 2
[5] = 24 h, 1 µM, compound concentration 1 uM, replicate 1
[6] = 24 h, 1 µM, compound concentration 1 uM, replicate 2
[7] = 24 h, 10 µM, compound concentration 10 uM, replicate 1
[8] = 24 h, 10 µM, compound concentration 10 uM, replicate 2

NC(=O)c1cccc(-c2cc(Nc3ccc(OC(F)(F)F)cc3)ncn2)c1
Population Apoptotic (%) [1]: 27% | Population Fragmented Nuclei (%) [1]: 5% | Population Healthy Nuclei (%) [1]: 89% | Population Hoechst High Intensity Objects (%) [1]: 1% | Population Membrane Permeable-Phenotype (%) [1]: 8% | Population Mitochondria Different-Phenotype (%) [1]: 24% | Population Mitotic Cells (%) [1]: 72% | Population Normal (%) [1]: 98% | Population Pyknosed Nuclei (%) [1]: 5% | Population Tubulin-Different-Phenotype (%) [1]: 25% | Total Cell Count [1]: 640 | Population Apoptotic (%) [2]: 0% | Population Fragmented Nuclei (%) [2]: 16% | Population Healthy Nuclei (%) [2]: 81% | Population Hoechst High Intensity Objects (%) [2]: 16% | Population Membrane Permeable-Phenotype (%) [2]: 13% | Population Mitochondria Different-Phenotype (%) [2]: 36% | Population Mitotic Cells (%) [2]: 100% | Population Normal (%) [2]: 84% | Population Pyknosed Nuclei (%) [2]: 1% | Population Tubulin-Different-Phenotype (%) [2]: 29% | Total Cell Count [2]: 738 | Population Apoptotic (%) [3]: 56% | Population Fragmented Nuclei (%) [3]: 5% | Population Healthy Nuclei (%) [3]: 86% | Population Hoechst High Intensity Objects (%) [3]: 3% | Population Membrane Permeable-Phenotype (%) [3]: 7% | Population Mitochondria Different-Phenotype (%) [3]: 26% | Population Mitotic Cells (%) [3]: 43% | Population Normal (%) [3]: 96% | Population Tubulin-Different-Phenotype (%) [3]: 16% | Total Cell Count [3]: 201 | Population Apoptotic (%) [4]: 45% | Population Fragmented Nuclei (%) [4]: 4% | Population Healthy Nuclei (%) [4]: 87% | Population Hoechst High Intensity Objects (%) [4]: 9% | Population Membrane Permeable-Phenotype (%) [4]: 12% | Population Mitochondria Different-Phenotype (%) [4]: 24% | Population Mitotic Cells (%) [4]: 54% | Population Normal (%) [4]: 90% | Population Pyknosed Nuclei (%) [4]: 8% | Population Tubulin-Different-Phenotype (%) [4]: 13% | Total Cell Count [4]: 125 | Population Apoptotic (%) [5]: 27% | Population Fragmented Nuclei (%) [5]: 2% | Population Healthy Nuclei (%) [5]: 93% | Population Hoechst High Intensity Objects (%) [5]: 0% | Population Membrane Permeable-Phenotype (%) [5]: 3% | Population Mitochondria Different-Phenotype (%) [5]: 23% | Population Mitotic Cells (%) [5]: 72% | Population Normal (%) [5]: 99% | Population Tubulin-Different-Phenotype (%) [5]: 31% | Total Cell Count [5]: 576 | Population Apoptotic (%) [6]: 20% | Population Fragmented Nuclei (%) [6]: 8% | Population Healthy Nuclei (%) [6]: 87% | Population Hoechst High Intensity Objects (%) [6]: 6% | Population Membrane Permeable-Phenotype (%) [6]: 14% | Population Mitochondria Different-Phenotype (%) [6]: 42% | Population Mitotic Cells (%) [6]: 80% | Population Normal (%) [6]: 93% | Population Pyknosed Nuclei (%) [6]: 3% | Population Tubulin-Different-Phenotype (%) [6]: 44% | Total Cell Count [6]: 747 | Population Apoptotic (%) [7]: 16% | Population Fragmented Nuclei (%) [7]: 6% | Population Healthy Nuclei (%) [7]: 90% | Population Hoechst High Intensity Objects (%) [7]: 0% | Population Membrane Permeable-Phenotype (%) [7]: 5% | Population Mitochondria Different-Phenotype (%) [7]: 19% | Population Mitotic Cells (%) [7]: 83% | Population Normal (%) [7]: 99% | Population Pyknosed Nuclei (%) [7]: 4% | Population Tubulin-Different-Phenotype (%) [7]: 20% | Total Cell Count [7]: 281 | Population Apoptotic (%) [8]: 14% | Population Fragmented Nuclei (%) [8]: 4% | Population Healthy Nuclei (%) [8]: 88% | Population Hoechst High Intensity Objects (%) [8]: 7% | Population Membrane Permeable-Phenotype (%) [8]: 8% | Population Mitochondria Different-Phenotype (%) [8]: 25% | Population Mitotic Cells (%) [8]: 85% | Population Normal (%) [8]: 92% | Population Pyknosed Nuclei (%) [8]: 7% | Population Tubulin-Different-Phenotype (%) [8]: 19% | Total Cell Count [8]: 145
